Source: article PMC3060995 (Peptides, 2011)

What was measured:
[1] = system: food intake in freely-feeding rats; assay: 3-h IV infusion at dark onset, food intake in non-food-deprived rats; type: in vivo, rat (male Sprague-Dawley)
Procedure, shortened: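 Male Sprague-Dawley rats (350–500 g), housed individually on a 12:12-h light-dark cycle, had ad libitum ground chow. They were jugular-catheterised and tethered to infusion swivels. Each received a single 3-h jugular infusion per day of test compound or vehicle (0.15 M NaCl, 0.1% BSA). Food intake was recorded continuously from bowl weight. Rats with non-patent catheters (Brevital test) were excluded. Analysis used repeated-measures ANOVA with paired t-tests.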

[2] = system: food intake in freely-feeding rats; conditions: cited from earlier work
[3] = 15 pmol/kg/min, 3-h IV infusion at dark onset, vs vehicle, 11–15 rats

Substance	effect on food intake [1, 3]	effect on food intake ([1]; 50 pmol/kg/min, 3-h IV infusion at dark onset, vs vehicle, 11–16 rats)	effect on food intake ([1]; 150 pmol/kg/min, 3-h IV infusion at dark onset, vs vehicle, 11–16 rats)	reduction of 3-h food intake ([1]; 15 pmol/kg/min, 3-h jugular vein infusion beginning 15 min before dark onset, vs vehicle, 11–16 rats, group means) [%]	inhibition of 3-h food intake ([1]; 50 pmol/kg/min, 3-h jugular vein infusion beginning 15 min before dark onset, vs vehicle, 11–16 rats, group means) [%]	relative anorexigenic potency (comparison between PYY forms) ([1]; 3-h IV infusion at dark onset, rats)	approximate mean effective dose for inhibition of food intake ([2]; 3-h IV infusion at dark onset, rats, previously determined) [pmol/kg/min]	potency in reducing food intake relative to PYY(1–36)-NH2 ([2]; 3-h IV infusion during the early dark period, freely-feeding rats)
peptide YY(1–36)-amide [PYY(1–36)-NH2]	significantly smaller effect	similarly reduced food in a dose-dependent manner	similarly reduced food in a dose-dependent manner	–	–	–	–	–
peptide YY(3–36)-amide [PYY(3–36)-NH2]	significantly reduced food intake	–	–	29	42	more potent than Ser^13(PO3)-PYY(3–36)-NH2	~15	an order of magnitude more potent
